Results as given in ChEMBL document CHEMBL1140037, “Effect of cathepsin K inhibitors on bone resorption” (J Med Chem, 2008).
Active and inactive are the calls of the source. The calls are words filed in the database; no cut-off is given here.

Tests used:
[1] = Half life in Sprague-Dawley rat at 1 mg/mL/kg, iv; type: ADME, organism-based; conditions: in vivo
[2] = Plasma clearance in Sprague-Dawley rat at 1 mg/mL/kg, iv; type: ADME, organism-based
[3] = Volume of distribution at steady state in Sprague-Dawley rat at 1 mg/mL/kg, iv; type: ADME, organism-based; conditions: in vivo, read-out: Vdss
[4] = Bioavailability in Sprague-Dawley rat at 3 mg/5 mL/kg, po; type: ADME, organism-based; conditions: in vivo
Rattus norvegicus [5] = test: Antibone resorptive activity in Sprague-Dawley rat assessed as inhibition of cathepsin K-mediated C-terminal telopeptidase of type 1 collagen degradation at 100 mg/kg/day, po for 11 days measured on 24 hrs after final administration by RatLaps ELISA; type: functional; set-up: scale not given: the % may be the effect or the level left
How it was run: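 Intact rats dosed orally with 100 mg/kg once daily for 11 days. Urine collected for 24 h after the final dose on day 11; CTx measured by RatLaps ELISA. Inhibition expressed as percentage of vehicle-treated controls.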

[6] = Drug level in Sprague-Dawley rat serum at 100 mg/kg/day, po for 11 days measured on 25 hrs after final administration; type: ADME, organism-based; set-up: route oral; conditions: read-out: Drug uptake
How it was run: (§1)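 Rats dosed orally with 100 mg/kg once daily for 11 days. Compound concentration in bone marrow and serum measured 25 h after the final dose on day 11. BM/serum ratio calculated from the two concentrations.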

[7] = Drug level in Sprague-Dawley rat bone marrow at 100 mg/kg/day, po for 11 days measured on 25 hrs after final administration; type: ADME, organism-based; set-up: route oral; conditions: read-out: Drug uptake; how it was run: as §1
[8] = Ratio of drug level in bone marrow to serum in po dosed Sprague-Dawley rat; type: ADME, organism-based; conditions: in vivo; how it was run: as §1
Cathepsin K [9] = target: T1, Cathepsin K (Rattus norvegicus, UniProt O35186); test: Inhibition of rat recombinant cathepsin K expressed in Sf21 cells by fluorescence assay
T1 sequence (O35186 whole entry): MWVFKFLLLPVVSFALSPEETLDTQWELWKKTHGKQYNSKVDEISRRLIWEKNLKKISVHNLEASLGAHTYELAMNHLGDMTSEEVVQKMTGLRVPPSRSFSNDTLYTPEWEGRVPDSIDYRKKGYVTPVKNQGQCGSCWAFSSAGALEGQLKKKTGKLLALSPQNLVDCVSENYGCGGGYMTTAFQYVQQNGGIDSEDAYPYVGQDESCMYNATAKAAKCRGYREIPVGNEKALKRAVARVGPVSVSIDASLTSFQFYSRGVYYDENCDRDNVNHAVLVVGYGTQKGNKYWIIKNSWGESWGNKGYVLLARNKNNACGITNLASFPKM

Cathepsin K [10] = target: T2, Cathepsin K (Homo sapiens, UniProt P43235); test: Inhibition of human recombinant cathepsin K by fluorescence assay
T2 sequence (P43235 whole entry): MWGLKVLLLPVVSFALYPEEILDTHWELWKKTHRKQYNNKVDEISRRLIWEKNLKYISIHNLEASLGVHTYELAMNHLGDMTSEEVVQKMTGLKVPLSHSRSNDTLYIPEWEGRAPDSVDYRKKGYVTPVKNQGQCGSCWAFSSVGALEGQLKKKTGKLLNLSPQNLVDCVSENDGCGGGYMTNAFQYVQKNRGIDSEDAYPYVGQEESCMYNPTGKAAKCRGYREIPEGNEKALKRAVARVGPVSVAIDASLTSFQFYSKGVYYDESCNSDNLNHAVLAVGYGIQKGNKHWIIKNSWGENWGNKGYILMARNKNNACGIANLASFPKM
How it was run: (§2)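 Recombinant human cathepsins K, L and S, inhibition read in a fluorescence assay; IC50 values reported.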

Procathepsin L = Procathepsin L (Homo sapiens, UniProt P07711); test: Inhibition of human recombinant cathepsin L by fluorescence assay; how it was run: as §2
Cathepsin S = Cathepsin S (Homo sapiens, UniProt P25774); test: Inhibition of human recombinant cathepsin S by fluorescence assay; how it was run: as §2
[11] = Half life in Sprague-Dawley rat at 4 umol/mL/kg, iv; type: ADME, organism-based; conditions: in vivo
How it was run: (§3)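 Male Sprague-Dawley rats, cassette dosing, iv and oral. Plasma levels by LC-MS/MS. Half-life is the noncompartmental terminal elimination estimate. Clearance, steady-state volume of distribution and bioavailability derived from the profiles.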

[12] = Plasma clearance in Sprague-Dawley rat at 4 umol/mL/kg, iv; type: ADME, organism-based; how it was run: as §3
[13] = Volume of distribution at steady state in Sprague-Dawley rat at 4 umol/mL/kg, iv; type: ADME, organism-based; conditions: in vivo, read-out: Vdss; how it was run: as §3
Rattus norvegicus [14] = test: (§4) Bioavailability in Sprague-Dawley rat at 10 umol/5 mL/kg, po; type: ADME, organism-based; conditions: in vivo; how it was run: as §3
[15] = as §4; type: ADME, organism-based; conditions: Sprague-Dawley, in vivo, 10 umol/5 mL/kg; how it was run: as §3
Cynomolgus monkey [16] = test: Antibone resorptive activity in cynomolgus monkey assessed as reduction of C-terminal telopeptidase of type 1 collagen degradation at 2 mg/kg/day, po measured before 8 hrs after first administration by CrossLaps ELISA; type: functional, organism-based; conditions: Macaca fascicularis
How it was run: (§5)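 Cynomolgus monkeys given 2 mg/kg orally once daily for 14 days. CTx measured by CrossLaps ELISA before and 8 h after dosing on day 1 and on days 7 and 14, and at 24 h after the first dose. Vehicle group run in parallel to allow for daily CTx fluctuation. Means and SEM, n = 4, 5; t-test against vehicle control.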

Cynomolgus monkey [17] = test: Antibone resorptive activity in cynomolgus monkey assessed as reduction of C-terminal telopeptidase of type 1 collagen degradation at 2 mg/kg/day, po measured after 24 hrs after first administration by CrossLaps ELISA; type: functional, organism-based; conditions: Macaca fascicularis; how it was run: as §5
Cynomolgus monkey [18] = test: Antibone resorptive activity in cynomolgus monkey assessed as reduction of C-terminal telopeptidase of type 1 collagen degradation at 2 mg/kg/day, po measured before 8 hrs after 7 days of administration by CrossLaps ELISA; type: functional, organism-based; conditions: Macaca fascicularis; how it was run: as §5
Cynomolgus monkey [19] = test: Antibone resorptive activity in cynomolgus monkey assessed as reduction of C-terminal telopeptidase of type 1 collagen degradation at 2 mg/kg/day, po measured after 8 hrs after 7 days of administration by CrossLaps ELISA; type: functional, organism-based; conditions: Macaca fascicularis; how it was run: as §5
Cynomolgus monkey [20] = test: Antibone resorptive activity in cynomolgus monkey assessed as reduction of C-terminal telopeptidase of type 1 collagen degradation at 2 mg/kg/day, po measured before 8 hrs after 14 days of administration by CrossLaps ELISA; type: functional, organism-based; conditions: Macaca fascicularis; how it was run: as §5
Cynomolgus monkey [21] = test: Antibone resorptive activity in cynomolgus monkey assessed as reduction of cathepsin K-mediated C-terminal telopeptidase of type 1 collagen degradation at 2 mg/kg/day, po measured after 8 hrs after 14 days of administration by CrossLaps ELISA; type: functional, organism-based; conditions: Macaca fascicularis; how it was run: as §5
Cynomolgus monkey [22] = test: Toxicity in cynomolgus monkey at 2 mg/kg/day, po for 14 days; type: organism-based, Macaca fascicularis; set-up: route oral; conditions: in vivo, 336 h

Sequence of Cathepsin S (P25774 whole entry): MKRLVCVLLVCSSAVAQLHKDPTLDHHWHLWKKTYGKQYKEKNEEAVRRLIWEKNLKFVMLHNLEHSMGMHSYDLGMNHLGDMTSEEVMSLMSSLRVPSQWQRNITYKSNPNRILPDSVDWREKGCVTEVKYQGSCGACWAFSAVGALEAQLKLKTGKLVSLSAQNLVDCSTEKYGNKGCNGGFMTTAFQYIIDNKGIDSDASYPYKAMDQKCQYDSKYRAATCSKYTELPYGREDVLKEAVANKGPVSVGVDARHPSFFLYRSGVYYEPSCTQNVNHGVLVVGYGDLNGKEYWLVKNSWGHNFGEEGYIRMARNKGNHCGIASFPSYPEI
Sequence of Procathepsin L (P07711 whole entry): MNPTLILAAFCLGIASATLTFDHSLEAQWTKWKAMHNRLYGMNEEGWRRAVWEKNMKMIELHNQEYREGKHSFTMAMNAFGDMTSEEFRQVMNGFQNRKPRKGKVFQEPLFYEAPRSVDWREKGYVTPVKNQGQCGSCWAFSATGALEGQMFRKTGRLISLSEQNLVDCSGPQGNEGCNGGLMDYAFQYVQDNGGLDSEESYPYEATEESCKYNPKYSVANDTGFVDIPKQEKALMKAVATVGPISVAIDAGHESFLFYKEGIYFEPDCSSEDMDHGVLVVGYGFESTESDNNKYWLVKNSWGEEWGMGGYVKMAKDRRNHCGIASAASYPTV

SMILES | concentration at 25 h [6] [nM] | concentration at 25 h [7] [nM] | Drug uptake [8] | IC50 (Cathepsin K [9]) [µM] | IC50 (Cathepsin K [10]) [µM] | IC50 (Procathepsin L) [µM] | IC50 (Cathepsin S) [µM] | half-life [11] [h] | clearance [12] [mL/min/kg] | Vd [13] [L/kg] | bioavailability [15] [%] | half-life [1] [h] | clearance [2] [mL/min/kg] | Vd [3] [L/kg] | bioavailability [4] [%] | Activity (Rattus norvegicus [5]) [%] | further results
CC(C)(C)Cn1c(CN2C(=O)C3(CCNCC3)c3cc(F)ccc32)cc2cnc(C#N)nc21 | 1200 | 119000 | 99 | 0.078 |  |  |  |  |  |  |  | 6.6 | 132 | 78.4 | 36 | 36.2 | 
COc1ccc2c(c1)C1(CCNCC1)C(=O)N2Cc1cc2cnc(C#N)nc2n1CC(C)(C)C | 288 | 45800 | 159 | 0.044 | < 0.001 | > 1 | > 1 |  |  |  |  | 4.9 | 182 | 73.6 | 29 | 68 | 
CC(C)(C)Cn1c(CN2CCC3(CC2)NC(=O)NC3=O)cc2cnc(C#N)nc21 | 557 | 381 | 0.7 |  | < 0.001 | > 1 | > 1 | 1.6 | 78.3 | 5.9 | 42 |  |  |  |  | -7.9 | 
CC(C)(C)Cn1c(CN2C(=O)CC3(CCNCC3)C2=O)cc2cnc(C#N)nc21 | 960 | 33500 | 34.9 | 0.03 |  |  |  |  |  |  |  | 4.7 | 238 | 97.2 | 98 | 73.2 | Activity (Cynomolgus monkey [16]): Active; Activity (Cynomolgus monkey [17]): Active; Activity (Cynomolgus monkey [18]): Active; Activity (Cynomolgus monkey [19]): Active; Activity (Cynomolgus monkey [20]): Active; Activity (Cynomolgus monkey [21]): Active; Activity (Cynomolgus monkey [22]): Non-toxic

Now from value to molecule, other results behind:

concentration at 25 h [6] [nM] | concentration at 25 h [7] [nM] | Drug uptake [8] | IC50 (Cathepsin K [9]) [µM] | IC50 (Cathepsin K [10]) [µM] | IC50 (Procathepsin L) [µM] | IC50 (Cathepsin S) [µM] | half-life [11] [h] | clearance [12] [mL/min/kg] | Vd [13] [L/kg] | bioavailability [15] [%] | SMILES | half-life [1] [h] | clearance [2] [mL/min/kg] | Vd [3] [L/kg] | bioavailability [4] [%] | Activity (Rattus norvegicus [5]) [%] | further results
 |  |  | 0.076 | < 0.001 | > 1 | > 1 | 3.3 | 245 | 59.2 |  | CC(C)(C)Cn1c(CN2C(=O)NC3(CCNCC3)C2=O)cc2cnc(C#N)nc21 |  |  |  |  |  | Activity (Rattus norvegicus [14]): Not Active
545 | 832 | 1.5 |  | < 0.001 | > 1 | > 1 | 1.9 | 45 | 6.7 | 58 | CCCN1C(=O)NC2(CCN(Cc3cc4cnc(C#N)nc4n3CC(C)(C)C)CC2)C1=O |  |  |  |  | 11.3 | 
133 | 17600 | 132 | 0.027 |  |  |  | 2.8 | 85 | 17.3 | 49 | CCCN1CCC2(CC1)NC(=O)N(Cc1cc3cnc(C#N)nc3n1CC(C)(C)C)C2=O |  |  |  |  | 89.9 | 
64 | 302 | 4.7 | 0.012 |  |  |  | 1.4 | 35 | 4.3 | 144 | CN1C(=O)NC2(CCN(Cc3cc4cnc(C#N)nc4n3CC(C)(C)C)CC2)C1=O |  |  |  |  | 6.8 | 
